Bioassay records deposited in PubChem by The Scripps Research Institute Molecular Screening Center.
PRMT1 inh: inhibitors of human PRMT1; Q99873; recombinant PRMT1, activity-based probe fluorescence polarization; inhibition, % at 2.79 µM; hit rate 1.3% among 370,000;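 active = inhibition above about 21% made by adding two undisclosed values, limit read from the data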
HTRA1 inhibitor: inhibitors of human serine peptidase HTRA1. hit rate 0.5% among 340,000. recombinant HTRA1, FP-rhodamine activity-based probe, fluorescence polarization. AID 504803. inhibition, % at 5.96 µM; in the data active = inhibition above about 36%;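 note: 0% = enzyme with DMSO and 100% = wells lacking enzyme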
Target sequence (Q92743 whole entry, looked up): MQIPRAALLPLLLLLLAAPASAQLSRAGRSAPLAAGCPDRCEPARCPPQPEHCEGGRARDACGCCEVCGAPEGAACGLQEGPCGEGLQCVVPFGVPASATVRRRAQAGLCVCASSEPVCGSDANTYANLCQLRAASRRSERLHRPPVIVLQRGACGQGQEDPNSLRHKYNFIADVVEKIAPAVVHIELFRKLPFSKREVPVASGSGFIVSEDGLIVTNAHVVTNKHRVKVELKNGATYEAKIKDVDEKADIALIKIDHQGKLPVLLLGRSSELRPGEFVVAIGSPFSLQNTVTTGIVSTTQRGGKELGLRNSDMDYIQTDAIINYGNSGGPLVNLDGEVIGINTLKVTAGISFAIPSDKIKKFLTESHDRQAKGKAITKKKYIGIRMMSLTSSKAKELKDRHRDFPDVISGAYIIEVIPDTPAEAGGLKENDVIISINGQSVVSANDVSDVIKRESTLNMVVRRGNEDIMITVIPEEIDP
LEDGF integ inh: blocks HIV-1 LEDGF/p75-dependent DNA integration; TR-FRET IN-LEDGF/p75 DNA integration, Eu/Cy5; inhibition, % at 3.7 µM; hit rate 0.64% among 370,000; AID 743269;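 active = inhibition above the screen-wide mean plus 3 SD, cut at about 13% in these data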;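 note: signal is the Cy5 over europium emission ratio at 671 and 618 nm; 0% = plate median of compound wells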
ABHD4 inh: ABHD4 (mouse) inhibition, primary FP screen; purified mABHD4, FP-Rh probe fluorescence polarization; inhibition, % at 8.92 µM; hit rate 0.54% among 370,000; Q8VD66;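 active = inhibition exceeding the mean over every tested compound plus 3 SD, cut at about 30% in these data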;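 note: 0% = plate median of compound wells and 100% = S159A mutant with DMSO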
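Assay system: Wild-type mouse ABHD4 protein | Medium: HEPES pH 7.0 buffer, 150 mM NaCl, 0.01% Pluronic F-127 | Incubation: Enzyme–compound pre-incubation 45 min, then probe 60 min, both 25 °C | Technique: Fluorescence polarization with parallel and perpendicular emission, 525/598 nm | Evaluation: % inhibition of FP-Rh probe binding versus controls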
DAGLB inhibitor: blocks human DAGLB lipase activity. Q8NCG7. HEK293T DAGLB membrane lysate, EnzChek fluorogenic substrate. inhibition, % at 5.17 µM. hit rate 0.059% among 340,000. AID 504411; in the data active = inhibition above about 34%;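 note: 0% = enzyme with vehicle and 100% = wells lacking enzyme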
rCAG RNA binder: molecules binding r(CAG) RNA repeats; r(CAG) RNA repeat, TO-PRO-1 dye displacement fluorescence; inhibition, % at 3 µM; hit rate 1.3% among 370,000; AID 651821;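 active = inhibition above the plate cutoff, the mean of all test compounds on that plate plus 3 SD, cut at about 35% in these data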;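 note: 0% = DMSO alone and 100% = 100 µM mitoxantrone as full dye displacement; higher means more dye released from RNA so lower well fluorescence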
Active calls of the source: *; i = inactive; x = no result given. Rows were chosen to be rich in hits. Some 3.2% of all compounds tested hit in one or more screens of this group.

SMILES	PRMT1 inh	HTRA1 inhibitor	LEDGF integ inh	ABHD4 inh	DAGLB inhibitor	rCAG RNA binder
CCOC(=O)Cc1csc(NC(=O)c2sc3nc4ccc(CC)cc4cc3c2N)n1	3	-20	1	23	2	44*
O=c1c(-c2ccccc2)c[nH]n1-c1cccc([N+](=O)[O-])c1	1	6	-2	12	4	13
CCCCOc1ccc(-c2nc(=S)[nH][nH]2)cc1	22*	-5	0	3	2	6
O=C(O)CN1C(=O)/C(=C\c2cn(-c3ccccc3)nc2-c2ccccc2)SC1=S	x	-24	x	x	7	x
COc1ccc(C(=O)C(=O)N2CCN(C(=O)c3cc(C(F)(F)F)cc(C(F)(F)F)c3)CC2)cc1OC	1	x	0	-6	x	1
COc1ccc2c(c1OC)C(=O)N1N=C(c3ccccc3)CC21 (stereo unspecified)	-1	-5	-3	0	-5	1
CCC(C)NC(=O)[C@@H]1CSC2c3ccccc3C(=O)N21 (stereo partly specified)	21*	0	-4	-2	-2	1
COc1ccc(-c2ccc(C(=S)N3CCN(C(C)=O)CC3)o2)cc1	22*	0	1	6	-2	7
Cc1cccc2cc(CN(Cc3ccco3)C(=O)c3cccs3)c(=O)[nH]c12	1	-8	0	3	1	0
Cc1ccc(NS(=O)(=O)c2cc(C(=O)Nc3cccc([N+](=O)[O-])c3)ccc2C)cc1	2	-96	3	-23	-2	22
Cc1c(OCC(F)(F)F)ccnc1CS(=O)c1nc2ccccc2[nH]1 (stereo unspecified)	28*	5	-2	15	0	6
Cn1cccc1C(=O)OCc1ccc(F)cc1	-2	7	0	-1	-3	1
Oc1c(CN2CCc3ccccc3C2)cc(Cl)c2cccnc12	x	69*	x	x	7	x
CCOc1ccc(C2CC(c3cccc(C)c3)n3nc(N)nc3N2)cc1 (stereo unspecified)	-3	9	-1	2	2	-1
O=C(COC(=O)c1ccc2c(c1)OCCO2)Nc1ccccc1C(F)(F)F	-2	-3	1	7	-10	1
COc1ccc(S(=O)(=O)N2N=C(c3cccc(NS(C)(=O)=O)c3)CC2c2ccco2)cc1 (stereo unspecified)	23*	-6	-1	6	3	16
CCc1cc2c(C)ccc(C)c2nc1SCC(=O)Nc1c[nH]c(=O)[nH]c1=O	-8	-4	2	1	2	-2
O=C(CSc1nc2ncc(Cl)cc2[nH]1)NC1CCS(=O)(=O)C1 (stereo unspecified)	3	0	-7	0	0	-2
O=C(Nc1ccccc1C(=O)O)c1cc(S(=O)(=O)N2CCCCCC2)ccc1Cl	1	-10	-2	-2	6	58*
CC(OC(=O)c1cc(S(=O)(=O)N(C)c2ccccc2)ccc1Cl)C(=O)Nc1ccc2c(c1)OCCO2 (stereo unspecified)	0	-22	-1	-17	-9	11
CC(C)(CO)CNC(=O)CCc1nnc(Cc2ccc(-c3ccccc3)cc2)o1	-1	1	1	-2	-2	-4
COC(=O)c1cc(=O)nc2sc3cc(OC)ccc3n12	10	3	1	13	1	4
COc1cc2c(cc1OC)C(C)N(CCc1ccc(Cl)cc1)CC2 (stereo unspecified)	1	x	-4	-2	x	-9
O=C1CC(=O)N(CCNc2ncc(C(F)(F)F)cc2Cl)C(=O)N1	7	-12	0	-6	18	51*
CCCNC(=O)C1CN(S(=O)(=O)c2ccc(Cl)s2)c2ccccc2O1 (stereo unspecified)	-4	-1	-1	-2	-2	-2
SMILES	PRMT1 inh	HTRA1 inhibitor	LEDGF integ inh	ABHD4 inh	DAGLB inhibitor	rCAG RNA binder
S=C(Nc1ccc2nc(-c3ccccn3)c(-c3ccccn3)nc2c1)N1CCOCC1	16	7	26*	4	-2	-9
CCOc1ccccc1-n1c(=S)sc2c(=O)n(-c3ccccc3)c(=S)[nH]c21	78*	-3	-1	1	-3	6
CCCCCCc1c(C)c2ccc(OCC(=O)N3CCC[C@H]3C(=O)O)c(C)c2oc1=O	1	-15	1	-13	4	41*
CCN(Cc1cn(CC2CCCCC2)nn1)S(=O)(=O)c1ccccc1Br	2	x	5	6	x	-2
O=C(O)c1ccc(COc2ccc(CO)cc2Cl)cc1	-2	3	2	-8	-1	3
O=C(Nc1ccccc1C(F)(F)F)NC1(C(=O)N2CCOCC2)CCCCC1	23*	-4	25*	21	17	72*
COc1cc(/C=C2\CCC/C(=C\c3ccc(O)c(OC)c3)C2=O)ccc1O	22*	21	8	12	3	22
CC[n+]1ccc(C)c2cc(S(=O)C(F)(F)F)ccc21 (stereo unspecified)	x	42*	x	x	1	x
C/C(=N\OCc1nc2ccccc2c(=O)n1/N=C/c1cc([N+](=O)[O-])ccc1O)c1ccccc1	-3	30	-4	3	8	62*
CS(=O)(=O)c1ccc(C(=O)NNC(=O)c2cc(-c3ccccc3)n[nH]2)cc1	24*	4	0	1	0	2
C=CCn1c(SCc2nc3sc(C(=O)O)c(C)c3c(=O)[nH]2)nnc1-c1ccc(C(C)(C)C)cc1	1	-2	0	-2	3	25
CC(Oc1cccc2ccccc12)C(=O)N/N=C/c1cccnc1 (stereo unspecified)	-3	-2	1	-8	1	1
O=C1CC(Sc2cccs2)C(=O)N1c1ccccc1 (stereo unspecified)	49*	0	-7	-1	1	-1
CC(=O)C1=C(c2ccccc2)N(C(C)=O)n2c(C)nnc2S1	73*	4	1	1	-2	-1
O=C(O)c1cc(N/N=C/c2ccc(N3CCOCC3)s2)ccc1Cl	33*	26	68*	44*	7	75*
Cc1c(CN2CCCC(C)C2)c(O)n(CCO)c(=O)c1C#N (stereo unspecified)	8	2	-3	-1	0	1
Cc1cc(NC(=O)c2ccccc2NS(=O)(=O)c2c(C)c(C)cc(C)c2C)no1	-2	-5	0	-4	8	25
CCOC(=O)CC1C(=O)NCCN1Cc1cccc(C(F)(F)F)c1 (stereo unspecified)	24*	1	-1	7	2	0
COc1ccc(N2CCN(C(=O)c3cc(-c4cc(OC)ccc4OC)nc4ccccc34)CC2)cc1	1	-19	-4	6	3	1
CCOC(=O)C1CCCN(C(=O)c2ccc(C(=O)c3ccccc3)cc2)C1 (stereo unspecified)	-3	6	4	-1	1	0
CC1CCc2[nH]c3ccc(C(=O)Nc4ccc(C(=O)N(C)C)cc4)cc3c2C1 (stereo unspecified)	4	-2	-1	-3	-1	-2
